Measured values reported in ChEMBL document CHEMBL1649446, “Comparative antipneumococcal activities of sulopenem and other drugs” (2009).
In brackets after ≈: the same amount, converted by molar mass.

Columns and labels:
Assay type in all cases: functional
Streptococcus pneumoniae [1] = assay: Antimicrobial activity against penicillin-susceptible Streptococcus pneumoniae by agar dilution method
Streptococcus pneumoniae [2] = assay: Antimicrobial activity against penicillin-intermediate Streptococcus pneumoniae by agar dilution method
Streptococcus pneumoniae [3] = assay: Antimicrobial activity against penicillin-resistant Streptococcus pneumoniae by agar dilution method
In short: (§1)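 Agar dilution MIC on Mueller-Hinton agar with 5% sheep blood, inocula 10^4 CFU/spot; amoxicillin-clavulanate combined 1:2; S. pneumoniae ATCC 49619 quality control each run.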

Streptococcus pneumoniae [4] = assay: Antimicrobial activity against penicillin-susceptible Streptococcus pneumoniae by agar dilution method in presence of beta-lactamase inhibitor clavulanic acid
Streptococcus pneumoniae [5] = assay: Antimicrobial activity against penicillin-intermediate Streptococcus pneumoniae by agar dilution method in presence of beta-lactamase inhibitor clavulanic acid
In short: (§2)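 Agar dilution MIC on Mueller-Hinton agar with 5% sheep blood at 10^4 CFU/spot. Clavulanate combined with amoxicillin 1:2. Control S. pneumoniae ATCC 49619 included in each run. Penicillin categories: intermediate 0.125–1.0 μg/ml, resistant 2.0–16.0 μg/ml. MIC50/MIC90 taken across strain sets, including 45 drug-resistant serotype 19A isolates.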

Streptococcus pneumoniae [6] = assay: Antimicrobial activity against penicillin-resistant Streptococcus pneumoniae by agar dilution method in presence of beta-lactamase inhibitor clavulanic acid; in short: as §2
Streptococcus pneumoniae [7] = assay: Antimicrobial activity against Streptococcus pneumoniae 19A by agar dilution method; in short: as §1
Streptococcus pneumoniae [8] = assay: Antimicrobial activity against Streptococcus pneumoniae 19A by agar dilution method in presence of beta-lactamase inhibitor clavulanic acid; in short: as §2
Streptococcus pneumoniae [9] = assay: Antimicrobial activity against Streptococcus pneumoniae 1 by time-kill analysis
In short: (§3)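 Time-kill in cation-adjusted Mueller-Hinton broth with 5% lysed horse blood; inocula 5 × 105 to 5 × 10^6 CFU/ml; drugs at MIC, 2× and 4× MIC; 35°C shaking water bath; viable counts at 0, 3, 6, 12 and 24 h. Bactericidal if ≥3 log10 CFU/ml (99.9%) reduction from original inoculum; 90% and 99% killing also scored.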

Streptococcus pneumoniae [10] = assay: Antimicrobial activity against Streptococcus pneumoniae 2 by time-kill analysis
In short: (§4)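 Time-kill in cation-adjusted Mueller-Hinton broth with 5% lysed horse blood; inocula 5 × 105 to 5 × 10^6 CFU/ml; drugs at MIC, 2× and 4× MIC; 35°C shaking water bath; viable counts at 0, 3, 6, 12, 24 h. Bactericidal = ≥3 log10 CFU/ml (99.9%) drop from original inoculum; 90%/99%/99.9% killing scored per strain.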

Streptococcus pneumoniae [11] = assay: Antimicrobial activity against Streptococcus pneumoniae 3 by time-kill analysis; in short: as §4
Streptococcus pneumoniae [12] = assay: Antimicrobial activity against Streptococcus pneumoniae 4 by time-kill analysis; in short: as §4
Streptococcus pneumoniae [13] = assay: Antimicrobial activity against Streptococcus pneumoniae 5 by time-kill analysis; in short: as §3
Streptococcus pneumoniae [14] = assay: Antimicrobial activity against Streptococcus pneumoniae 6 by time-kill analysis; in short: as §4
Streptococcus pneumoniae [15] = assay: Antimicrobial activity against Streptococcus pneumoniae 7 by time-kill analysis; in short: as §4
Streptococcus pneumoniae [16] = assay: Antimicrobial activity against Streptococcus pneumoniae 8 by time-kill analysis; in short: as §4
Streptococcus pneumoniae [17] = assay: Antimicrobial activity against Streptococcus pneumoniae 9 by time-kill analysis; in short: as §3
Streptococcus pneumoniae [18] = assay: Antimicrobial activity against Streptococcus pneumoniae 10 by time-kill analysis; in short: as §4
Streptococcus pneumoniae [19] = assay: Antimicrobial activity against Streptococcus pneumoniae 11 by time-kill analysis; in short: as §4
Streptococcus pneumoniae [20] = assay: Antimicrobial activity against Streptococcus pneumoniae 12 by time-kill analysis; in short: as §4
Streptococcus pneumoniae [21] = assay: Antimicrobial activity against Streptococcus pneumoniae isolate 24 by agar dilution method
Streptococcus pneumoniae [22] = assay: Antimicrobial activity against Streptococcus pneumoniae isolate 33 by agar dilution method; in short: as §1
Streptococcus pneumoniae [23] = assay: Antimicrobial activity against Streptococcus pneumoniae isolate 37 by agar dilution method; in short: as §1
Streptococcus pneumoniae [24] = assay: Antimicrobial activity against Streptococcus pneumoniae isolate 1055 by agar dilution method
Streptococcus pneumoniae [25] = assay: Antimicrobial activity against Streptococcus pneumoniae isolate 1146 by agar dilution method; in short: as §1
Streptococcus pneumoniae [26] = assay: Antimicrobial activity against Streptococcus pneumoniae isolate 1147 by agar dilution method; in short: as §1
Streptococcus pneumoniae [27] = assay: Antimicrobial activity against Streptococcus pneumoniae isolate 1384 by agar dilution method; in short: as §1
Streptococcus pneumoniae [28] = assay: Antimicrobial activity against Streptococcus pneumoniae isolate 1394 by agar dilution method
Streptococcus pneumoniae [29] = assay: Antimicrobial activity against Streptococcus pneumoniae isolate 1397 by agar dilution method; in short: as §1
Streptococcus pneumoniae [30] = assay: Antimicrobial activity against Streptococcus pneumoniae isolate 1424 by agar dilution method; in short: as §1
Streptococcus pneumoniae [31] = assay: Antimicrobial activity against Streptococcus pneumoniae isolate 1564 by agar dilution method
Streptococcus pneumoniae [32] = assay: Antimicrobial activity against Streptococcus pneumoniae isolate 2617 by agar dilution method; in short: as §1
Streptococcus pneumoniae [33] = assay: Antimicrobial activity against Streptococcus pneumoniae isolate 2686 by agar dilution method; in short: as §1
Streptococcus pneumoniae [34] = assay: Antimicrobial activity against Streptococcus pneumoniae isolate 2688 by agar dilution method; in short: as §1
Streptococcus pneumoniae [35] = assay: Antimicrobial activity against Streptococcus pneumoniae isolate 2874 by agar dilution method; in short: as §1
Streptococcus pneumoniae [36] = assay: Antimicrobial activity against Streptococcus pneumoniae isolate 2880 by agar dilution method; in short: as §1
Streptococcus pneumoniae [37] = assay: Antimicrobial activity against Streptococcus pneumoniae isolate 3260 by agar dilution method
Streptococcus pneumoniae [38] = assay: Antimicrobial activity against Streptococcus pneumoniae isolate 3263 by agar dilution method
Streptococcus pneumoniae [39] = assay: Antimicrobial activity against Streptococcus pneumoniae isolate 3275 by agar dilution method; in short: as §1
Streptococcus pneumoniae [40] = assay: Antimicrobial activity against Streptococcus pneumoniae isolate 3282 by agar dilution method
Streptococcus pneumoniae [41] = assay: Antimicrobial activity against Streptococcus pneumoniae isolate 3346 by agar dilution method
Streptococcus pneumoniae [42] = assay: Antimicrobial activity against Streptococcus pneumoniae isolate 3374 by agar dilution method; in short: as §1
Streptococcus pneumoniae [43] = assay: Antimicrobial activity against Streptococcus pneumoniae isolate 3412 by agar dilution method; in short: as §1
Streptococcus pneumoniae [44] = assay: Antimicrobial activity against Streptococcus pneumoniae isolate 3455 by agar dilution method
Streptococcus pneumoniae [45] = assay: Antimicrobial activity against Streptococcus pneumoniae isolate 3458 by agar dilution method
Streptococcus pneumoniae [46] = assay: Antimicrobial activity against Streptococcus pneumoniae isolate 3481 by agar dilution method; in short: as §1
Streptococcus pneumoniae [47] = assay: Antimicrobial activity against Streptococcus pneumoniae isolate 3587 by agar dilution method
Streptococcus pneumoniae [48] = assay: Antimicrobial activity against Streptococcus pneumoniae isolate 3681 by agar dilution method; in short: as §1
Streptococcus pneumoniae [49] = assay: Antimicrobial activity against Streptococcus pneumoniae isolate 3791 by agar dilution method; in short: as §1
Streptococcus pneumoniae [50] = assay: Antimicrobial activity against Streptococcus pneumoniae isolate 4747 by agar dilution method; in short: as §1
Streptococcus pneumoniae [51] = assay: Antimicrobial activity against Streptococcus pneumoniae isolate 4755 by agar dilution method; in short: as §1
Streptococcus pneumoniae [52] = assay: Antimicrobial activity against Streptococcus pneumoniae 1 by time-kill analysis in presence of beta-lactamase inhibitor clavulanic acid
Streptococcus pneumoniae [53] = assay: Antimicrobial activity against Streptococcus pneumoniae 2 by time-kill analysis in presence of beta-lactamase inhibitor clavulanic acid
Streptococcus pneumoniae [54] = assay: Antimicrobial activity against Streptococcus pneumoniae 3 by time-kill analysis in presence of beta-lactamase inhibitor clavulanic acid
Streptococcus pneumoniae [55] = assay: Antimicrobial activity against Streptococcus pneumoniae 4 by time-kill analysis in presence of beta-lactamase inhibitor clavulanic acid
Streptococcus pneumoniae [56] = assay: Antimicrobial activity against Streptococcus pneumoniae 5 by time-kill analysis in presence of beta-lactamase inhibitor clavulanic acid
Streptococcus pneumoniae [57] = assay: Antimicrobial activity against Streptococcus pneumoniae 6 by time-kill analysis in presence of beta-lactamase inhibitor clavulanic acid
Streptococcus pneumoniae [58] = assay: Antimicrobial activity against Streptococcus pneumoniae 7 by time-kill analysis in presence of beta-lactamase inhibitor clavulanic acid
Streptococcus pneumoniae [59] = assay: Antimicrobial activity against Streptococcus pneumoniae 8 by time-kill analysis in presence of beta-lactamase inhibitor clavulanic acid
Streptococcus pneumoniae [60] = assay: Antimicrobial activity against Streptococcus pneumoniae 9 by time-kill analysis in presence of beta-lactamase inhibitor clavulanic acid
Streptococcus pneumoniae [61] = assay: Antimicrobial activity against Streptococcus pneumoniae 10 by time-kill analysis in presence of beta-lactamase inhibitor clavulanic acid
Streptococcus pneumoniae [62] = assay: Antimicrobial activity against Streptococcus pneumoniae 11 by time-kill analysis in presence of beta-lactamase inhibitor clavulanic acid
Streptococcus pneumoniae [63] = assay: Antimicrobial activity against Streptococcus pneumoniae 12 by time-kill analysis in presence of beta-lactamase inhibitor clavulanic acid

CC1(C)S[C@@H]2[C@H](NC(=O)[C@H](N)c3ccc(O)cc3)C(=O)N2[C@H]1C(=O)O [AMOXICILLIN]
MIC50 (Streptococcus pneumoniae [1]): 0.03 µg/mL (≈ 0.0821 µM)
MIC90 (Streptococcus pneumoniae [1]): 0.03 µg/mL (≈ 0.0821 µM)
MIC50 (Streptococcus pneumoniae [2]): 0.25 µg/mL (≈ 0.684 µM)
MIC90 (Streptococcus pneumoniae [2]): 1 µg/mL (≈ 2.74 µM)
MIC50 (Streptococcus pneumoniae [3]): 2 µg/mL (≈ 5.47 µM)
MIC90 (Streptococcus pneumoniae [3]): 8 µg/mL (≈ 21.9 µM)
MIC50 (Streptococcus pneumoniae [4]): 0.03 µg/mL
MIC90 (Streptococcus pneumoniae [4]): 0.03 µg/mL
MIC50 (Streptococcus pneumoniae [5]): 0.25 µg/mL
MIC90 (Streptococcus pneumoniae [5]): 1 µg/mL
MIC50 (Streptococcus pneumoniae [6]): 2 µg/mL
MIC90 (Streptococcus pneumoniae [6]): 4 µg/mL
MIC50 (Streptococcus pneumoniae [7]): 8 µg/mL (≈ 21.9 µM)
MIC90 (Streptococcus pneumoniae [7]): 8 µg/mL (≈ 21.9 µM)
MIC50 (Streptococcus pneumoniae [8]): 8 µg/mL
MIC90 (Streptococcus pneumoniae [8]): 8 µg/mL
MIC (Streptococcus pneumoniae [9]): 0.03 µg/mL (≈ 0.0821 µM)
MIC (Streptococcus pneumoniae [10]): 0.03 µg/mL (≈ 0.0821 µM)
MIC (Streptococcus pneumoniae [11]): 0.5 µg/mL (≈ 1.37 µM)
MIC (Streptococcus pneumoniae [12]): 2 µg/mL (≈ 5.47 µM)
MIC (Streptococcus pneumoniae [13]): 8 µg/mL (≈ 21.9 µM)
MIC (Streptococcus pneumoniae [14]): 0.25 µg/mL (≈ 0.684 µM)
MIC (Streptococcus pneumoniae [15]): 2 µg/mL (≈ 5.47 µM)
MIC (Streptococcus pneumoniae [16]): 2 µg/mL (≈ 5.47 µM)
MIC (Streptococcus pneumoniae [17]): 0.25 µg/mL (≈ 0.684 µM)
MIC (Streptococcus pneumoniae [18]): 0.06 µg/mL (≈ 0.164 µM)
MIC (Streptococcus pneumoniae [19]): 2 µg/mL (≈ 5.47 µM)
MIC (Streptococcus pneumoniae [20]): 1 µg/mL (≈ 2.74 µM)
MIC (Streptococcus pneumoniae [21]): 2 µg/mL (≈ 5.47 µM)
MIC (Streptococcus pneumoniae [22]): 2 µg/mL (≈ 5.47 µM)
MIC (Streptococcus pneumoniae [23]): 2 µg/mL (≈ 5.47 µM)
MIC (Streptococcus pneumoniae [24]): 4 µg/mL (≈ 10.9 µM)
MIC (Streptococcus pneumoniae [25]): 4 µg/mL (≈ 10.9 µM)
MIC (Streptococcus pneumoniae [26]): 4 µg/mL (≈ 10.9 µM)
MIC (Streptococcus pneumoniae [27]): 4 µg/mL (≈ 10.9 µM)
MIC (Streptococcus pneumoniae [28]): 8 µg/mL (≈ 21.9 µM)
MIC (Streptococcus pneumoniae [29]): 4 µg/mL (≈ 10.9 µM)
MIC (Streptococcus pneumoniae [30]): 8 µg/mL (≈ 21.9 µM)
MIC (Streptococcus pneumoniae [31]): 4 µg/mL (≈ 10.9 µM)
MIC (Streptococcus pneumoniae [32]): 1 µg/mL (≈ 2.74 µM)
MIC (Streptococcus pneumoniae [33]): 8 µg/mL (≈ 21.9 µM)
MIC (Streptococcus pneumoniae [34]): 16 µg/mL (≈ 43.8 µM)
MIC (Streptococcus pneumoniae [35]): 0.5 µg/mL (≈ 1.37 µM)
MIC (Streptococcus pneumoniae [36]): 0.125 µg/mL (≈ 0.342 µM)
MIC (Streptococcus pneumoniae [37]): 8 µg/mL (≈ 21.9 µM)
MIC (Streptococcus pneumoniae [38]): 2 µg/mL (≈ 5.47 µM)
MIC (Streptococcus pneumoniae [39]): 1 µg/mL (≈ 2.74 µM)
MIC (Streptococcus pneumoniae [40]): 4 µg/mL (≈ 10.9 µM)
MIC (Streptococcus pneumoniae [41]): 8 µg/mL (≈ 21.9 µM)
MIC (Streptococcus pneumoniae [42]): 1 µg/mL (≈ 2.74 µM)
MIC (Streptococcus pneumoniae [43]): 4 µg/mL (≈ 10.9 µM)
MIC (Streptococcus pneumoniae [44]): 8 µg/mL (≈ 21.9 µM)
MIC (Streptococcus pneumoniae [45]): 8 µg/mL (≈ 21.9 µM)
MIC (Streptococcus pneumoniae [46]): 8 µg/mL (≈ 21.9 µM)
MIC (Streptococcus pneumoniae [47]): 1 µg/mL (≈ 2.74 µM)
MIC (Streptococcus pneumoniae [48]): 2 µg/mL (≈ 5.47 µM)
MIC (Streptococcus pneumoniae [49]): 2 µg/mL (≈ 5.47 µM)
MIC (Streptococcus pneumoniae [50]): 8 µg/mL (≈ 21.9 µM)
MIC (Streptococcus pneumoniae [51]): 4 µg/mL (≈ 10.9 µM)
MIC (Streptococcus pneumoniae [52]): 0.03 µg/mL
MIC (Streptococcus pneumoniae [53]): 0.03 µg/mL
MIC (Streptococcus pneumoniae [54]): 0.5 µg/mL
MIC (Streptococcus pneumoniae [55]): 2 µg/mL
MIC (Streptococcus pneumoniae [56]): 8 µg/mL
MIC (Streptococcus pneumoniae [57]): 0.25 µg/mL
MIC (Streptococcus pneumoniae [58]): 2 µg/mL
MIC (Streptococcus pneumoniae [59]): 2 µg/mL
MIC (Streptococcus pneumoniae [60]): 0.25 µg/mL
MIC (Streptococcus pneumoniae [61]): 0.06 µg/mL
MIC (Streptococcus pneumoniae [62]): 2 µg/mL
MIC (Streptococcus pneumoniae [63]): 1 µg/mL
